Measured values reported in publication PMC3041911 (Journal of Molecular Neuroscience, 2010).
Several values for one entry are separate records, joined by “and”; a condition that tells them apart may be missing. Equal values may be shown once. Read-outs that look alike come from different tables or passages of the source. Each block holds one compound with its values, some of them ahead of it.

Tests used:
[1] = test system: H4 cells overexpressing human APPK595N/M596L; assay: MTT viability assay, H4 cells; format: cell-based; settings: data not shown
[2] = test system: Aβ38, Aβ40 and Aβ42 formation in primary chicken telencephalic neurons; assay: Aβ secretion assay; format: cell-based; settings: for Aβ38 E max / Aβ40 E max / Aβ42 E max / IC50: 24 h treatment
Outline: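 Telencephalic neurons from E8 Lohman Brown chicken embryos, mechanically dissociated through a nylon sieve. Neurons were plated at 1.8×10^6 per poly-D-lysine-coated 24-well in DMEM (4.5 g glucose/l, 5% Nu Serum, 0.01% gentamicin, 2 mM L-glutamine). After 48 h the medium was exchanged and neurons were treated for 24 h at 37°C, 5% CO2 with DMSO-dissolved compound at a range of concentrations, vehicle constant.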

[3] = test system: Aβ38, Aβ40 and Aβ42 formation in H4 cells overexpressing human APPK595N/M596L; assay: Aβ secretion assay; format: cell-based; settings: for Aβ38 E max / Aβ40 E max / Aβ42 E max / IC50: H4 cells hAPPK595N/M596L, 24 h treatment; for Emax: Homo sapiens; for Effect on Aβ species at low nanomolar (sub-inhibitory) concentrations: low nanomolar concentrations (DAPT: 10 nM)
Outline: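 H4 human neuroglioma line stably transfected with human APP695 K595N/M596L (Swedish) under a CMV/chicken β-actin promoter. Cells were plated at 1×10^4 per 96-well in OptiMEM with 10% FBS, 1% penicillin/streptomycin, 200 μg/ml hygromycin-B and 2.5 μg/ml blasticidin-S. After 48 h the medium was exchanged and cells were dosed for 24 h at 37°C, 5% CO2 with DMSO-dissolved compound at a range of concentrations, vehicle constant.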

[4] = test system: primary chicken telencephalic neurons; assay: MTT viability assay, primary chicken neurons; format: cell-based; settings: data not shown
Outline: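 MTT viability assay in primary E8 chicken telencephalic neurons. Neurons were plated at 3×10^5 per poly-D-lysine-coated 96-well in DMEM with 5% Nu Serum, 0.01% gentamicin and 2 mM L-glutamine, kept at 37°C, 5% CO2, and exposed to DMSO-dissolved compound over a concentration range.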

[5] = test system: Aβ42 levels; settings: 100 μM; ref Okochi et al. [2006]; cited from earlier work
[6] = test system: Aβ formation in primary human neuronal cultures; settings: read-out: IC50 Aβ total, ref Dovey et al. [2001]; cited from earlier work
[7] = test system: total Aβ content in brain tissue; settings: in vivo administration; ref Dovey et al. [2001]; cited from earlier work
[8] = read-out: Aβ38 IC50, primary chicken neurons
[9] = read-out: Aβ40 IC50, primary chicken neurons
[10] = read-out: Aβ42 IC50, primary chicken neurons
[11] = primary chicken neurons, 25 μM compound, 24 h, mean ± SEM
[12] = primary chicken neurons, 50 μM compound, 24 h, mean ± SEM
[13] = H4 cells, 100 μM compound, 24 h, mean ± SEM
[14] = primary chicken neurons, 10 μM compound, 24 h, mean ± SEM
[15] = H4 cells, 10 μM compound, 24 h, mean ± SEM

IC50 [2, 8]: 3.7 nM
IC50 [2, 9]: 4.7 nM
IC50 [2, 10]: 4.8 nM
IC50 ([3]; read-out: Aβ38 IC50): 92.3 nM
IC50 ([3]; read-out: Aβ40 IC50): 125 nM
IC50 ([3]; read-out: Aβ42 IC50): 216 nM
Compound: β-secretase inhibitor IV
Cell viability (MTT), result in words [1]: no reduction in cell viability
Potency of BACE-1 inhibition in primary cells relative to H4 cell line ([2]; primary chicken neurons versus H4 cells hAPPK595N/M596L): approximately tenfold more potent
Concentration at which Aβ38, Aβ40 and Aβ42 levels start to decline ([2]; primary chicken neurons, 24 h): 5 nM
Aβ38 E max ([2]; primary chicken neurons): 91%
Aβ40 E max ([2]; primary chicken neurons): 76%
Aβ42 E max ([2]; primary chicken neurons): 70%
Aβ42 reduction ([2]; primary chicken neurons, inhibitor concentration 25 nM): more than 50%
Aβ38 E max [3]: 88%
Aβ40 E max [3]: 79%
Aβ42 E max [3]: 86%
Cell viability (MTT), result in words [4]: no reduction in cell viability

Compound: CSc1ccc(/C=C2/C(C)=C(CC(=O)O)c3cc(F)ccc32)cc1 [Sulindac sulfide, (Z)-5-fluoro-2-methyl-1-[p-(methylthio)benzylidene]indene-3-acetic acid]
Concentration at which cell toxicity starts (viability assay) ([1]; minor cell toxicity): 150 µM
Aβ38 level in percent of vehicle-treated cultures [2, 11]: approximately 149.7 ± 6.4%
Aβ42 level in percent of vehicle-treated cultures [2, 11]: 54.7 ± 6.4%
Aβ42 level in percent of vehicle-treated cultures [2, 12]: 25.3 ± 2.1%
Concentration at which Aβ42 levels start to decline ([2]; primary chicken neurons, 24 h): 25 µM
Aβ42 level in percent of vehicle-treated cultures ([3]; H4 cells, 50 μM compound, 24 h, mean ± SEM): 75.0 ± 7.1%
Aβ40 production (effect in words) ([3]; H4 cells, 100 μM compound, 24 h): unaltered
Aβ42 level in percent of vehicle-treated cultures [3, 13]: 39.3 ± 2.0%
Concentration at which Aβ42 levels start to decline ([3]; H4 cells, 24 h): 50 µM
Emax ([3]; 24 h, read-out: Aβ42 E max): 100%
Concentration at which toxicity starts (viability assay) [4]: 75 µM

Compound: O=C(O)c1cc(Oc2ccc([N+](=O)[O-])cc2)cc(Oc2ccc([N+](=O)[O-])cc2)c1 [CW, 3,5-bis(4-nitrophenoxy)benzoic acid]
Effect on Aβ42 levels [5]: reduce Aβ42 levels
Cell viability (MTT), result in words [1]: no cell toxicity
Aβ38 level in percent of vehicle-treated cultures [2, 14]: 127.9 ± 0.9%
Aβ42 level in percent of vehicle-treated cultures [2, 14]: 63.6 ± 2.4%
Aβ38 level in percent of vehicle-treated cultures [2, 12]: 159.3 ± 8.0%
Aβ42 level in percent of vehicle-treated cultures [2, 12]: 29.9 ± 1.2%
Concentration at which Aβ42 levels start to decline ([2]; primary chicken neurons, 24 h): 5 µM
Aβ40 content (effect in words) ([2]; primary chicken neurons, up to 50 μM compound): unchanged
Aβ38 level in percent of vehicle-treated cultures [3, 13]: 287.5 ± 31.2%
Aβ42 level in percent of vehicle-treated cultures [3, 13]: 16.0 ± 1.8%
Concentration at which Aβ42 levels start to decline ([3]; H4 cells, 24 h): 50 µM
Emax ([3]; 24 h, read-out: Aβ42 E max): 100%
Concentration at which toxicity starts (viability assay) [4]: 150 µM

Compound: CCCC[C@@H](C=O)NC(=O)[C@H](CC(C)C)NC(=O)OCc1ccccc1 [Calpeptin, benzyloxycarbonylleucyl-norleucinal]
Cell viability (MTT), result in words [1]: No toxicity
Aβ38 level in percent of vehicle-treated cultures [2, 14]: 31.1 ± 1.8%
Aβ40 level in percent of vehicle-treated cultures [2, 14]: 89.9 ± 3.8%
Aβ42 level in percent of vehicle-treated cultures [2, 14]: 259.3 ± 7.3%
Effect on Aβ levels up to 1 μM ([2]; primary chicken neurons, up to a concentration of 1 μM): no effect
Aβ38 level in percent of vehicle-treated cultures [3, 15]: 12.9 ± 2.6%
Aβ40 level in percent of vehicle-treated cultures [3, 15]: 35.5 ± 2.2%
Aβ42 level in percent of vehicle-treated cultures [3, 15]: 90.3 ± 6.0%
Effect on Aβ levels up to 1 μM ([3]; H4 cells, up to a concentration of 1 μM): did not evoke any dramatic changes
Emax ([3]; 24 h, read-out: Aβ38 E max): 100%
Emax ([3]; 24 h, read-out: Aβ40 E max): 100%
Cell viability (MTT), result in words [4]: No toxicity

IC50 [2, 8]: 71.2 nM
IC50 [2, 9]: 92.8 nM and 93 nM
IC50 [2, 10]: 101 nM
IC50 ([3]; read-out: Aβ38 IC50): 50.3 nM and 50 nM
IC50 ([3]; read-out: Aβ40 IC50): 61.4 nM and 61 nM
IC50 ([3]; read-out: Aβ42 IC50): 63.8 nM and 64 nM
Compound: C[C@H](NC(=O)Cc1cc(F)cc(F)c1)C(=O)N[C@H](C(=O)OC(C)(C)C)c1ccccc1 [DAPT, N-[N-(3,5-difluorophenacetyl-L-alanyl)]-S-phenylglycine t-butyl ester]
IC50 [6]: 115 nM
Cell viability (MTT), result in words [1]: not affected
Concentration in brain tissue that reduced total Aβ content [7]: ≥ 200 nM
Concentration at which Aβ38, Aβ40 and Aβ42 levels start to decline ([2]; primary chicken neurons, 24 h): 100 nM
Aβ38 E max ([2]; primary chicken neurons): 100%
Aβ40 E max ([2]; primary chicken neurons): 100%
Aβ42 E max ([2]; primary chicken neurons): 100%
Effect on Aβ species at low nanomolar (sub-inhibitory) concentrations ([2]; primary chicken neurons): no dramatic increase in Aβ levels
Aβ38 E max [3]: 100%
Aβ40 E max [3]: 100%
Aβ42 E max [3]: 100%
Concentration at which Aβ38, Aβ40 and Aβ42 levels start to decline ([3]; H4 cells, 24 h): 50 nM
Effect on Aβ species at low nanomolar (sub-inhibitory) concentrations ([3]; H4 cells): increased the formation of all three Aβ species
Cell viability (MTT), result in words [4]: not affected

IC50 [2, 8]: 61.9 nM
IC50 [2, 9]: 99.7 nM and 100 nM
IC50 [2, 10]: 107 nM
IC50 ([3]; read-out: Aβ38 IC50): 19.9 nM and 20 nM
IC50 ([3]; read-out: Aβ40 IC50): 23.1 nM and 23 nM
IC50 ([3]; read-out: Aβ42 IC50): 25.9 nM and 26 nM
Compound: COC(=O)[C@@H](NC(=O)[C@H](C)NC(=O)Cc1cc(F)cc(F)c1)c1ccccc1 [DAPM, N-(N-3,5-difluorophenacetyl)-L-alanyl-S-phenylglycine methyl ester]
Cell viability (MTT), result in words [1]: no effect on cell viability
Concentration at which Aβ38, Aβ40 and Aβ42 levels start to decline ([2]; primary chicken neurons, 24 h): 50 nM
Aβ38 E max ([2]; primary chicken neurons): 100%
Aβ40 E max ([2]; primary chicken neurons): 100%
Aβ42 E max ([2]; primary chicken neurons): 100%
Effect on Aβ species at low nanomolar (sub-inhibitory) concentrations ([2]; primary chicken neurons): no increase in Aβ secretion
Aβ38 E max [3]: 100%
Aβ40 E max [3]: 100%
Aβ42 E max [3]: 100%
Concentration at which Aβ38, Aβ40 and Aβ42 levels start to decline ([3]; H4 cells, 24 h): 50 nM
Effect on Aβ species at low nanomolar (sub-inhibitory) concentrations ([3]; H4 cells): increase of all three Aβ forms
Cell viability (MTT), result in words [4]: no effect on cell viability
